# Data published in ChEMBL document CHEMBL1212813, “alpha-Amino-3-hydroxy-5-methyl-4-isoxazolepropionic acid (AMPA) antagonists: from bench to bedside” (J Med Chem, 2010).
# Assays:
# Mus musculus [1] = assay: Anticonvulsant activity in po dosed mouse assessed as inhibition of MES-induced tonic seizures; format: functional
# Method in brief: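 Mice were dosed orally 2 h before maximal electroshock. The read-out was protection from tonic convulsions, and an ED50 was derived.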
# [2] = Displacement of [3H]AMPA from AMPA receptor in rat cortical membrane; format: cell membranes
# Glutamate NMDA receptor [3] = assay: Inhibition of NMDA receptor glutamate site from rat cortical membrane
# [4] = Displacement of [3H]kainate from kainate receptor in rat cortical membrane; format: cell membranes
# Mus musculus [5] = assay: Anticonvulsant activity in po dosed mouse assessed as inhibition of PTZ-induced seizures; format: functional
# Homo sapiens [6] = species on record: Homo sapiens; assay: Antiepileptic activity in human patient assessed as reduction in refractory partial seizures; format: functional; design: scale not given: the % may be the effect or the level left
# [7] = Antagonist activity at AMPA receptor in rat cortical membrane assessed as inhibition of AMPA-induced calcium accumulation; format: functional, cell membranes
# Mus musculus [8] = assay: Anticonvulsant activity in ip dosed DBA2 mouse assessed as inhibition of sound-induced clonic seizures; format: functional
# Glutamate NMDA receptor [9] = assay: Inhibition of NMDA receptor glycine site from rat cortical membrane
# Mus musculus [10] = assay: Anticonvulsant activity in ip dosed mouse assessed as inhibition of MES-induced tonic seizures; format: functional
# Homo sapiens [11] = species on record: Homo sapiens; assay: Toxicity in human assessed as hazy vision; format: organism-based; settings: in vivo
# Felis catus [12] = species on record: Felis catus; assay: Neuroprotective activity against middle cerebral artery occlusion-induced focal cerebral ischemia in cat assessed as reduction in infarct volume in cortex; format: functional; design: scale not given: the % may be the effect or the level left
# [13] = biological target: T1, Glutamate receptor ionotropic, kainate 2 (Homo sapiens, UniProt Q13002); settings: 10 uM
# Homo sapiens [14] = species on record: Homo sapiens; assay: Toxicity in human assessed as occurance of systemic allodynia; format: organism-based; settings: in vivo
# Felis catus [15] = species on record: Felis catus; assay: Neuroprotective activity against middle cerebral artery occlusion-induced focal cerebral ischemia in cat assessed as reduction in infarct volume in hemesphere; format: functional; design: scale not given: the % may be the effect or the level left
# [16] = biological target: T1, Glutamate receptor ionotropic, kainate 2; assay: Binding affinity to GluR6
# Meriones unguiculatus [17] = species on record: Meriones unguiculatus; assay: Neuroprotective activity against middle cerebral artery occlusion-induced focal cerebral ischemia in Mongolian gerbils assessed as reduction in infarct volume in cortex; format: functional; design: scale not given: the % may be the effect or the level left
# Homo sapiens [18] = species on record: Homo sapiens; assay: Toxicity in human assessed as sedation; format: organism-based; settings: in vivo
# [19] = biological target: Glutamate receptor ionotropic, kainate 3 (Homo sapiens, UniProt Q13003); assay: Binding affinity to GluR7
# Meriones unguiculatus [20] = species on record: Meriones unguiculatus; assay: Neuroprotective activity against middle cerebral artery occlusion-induced focal cerebral ischemia in Mongolian gerbils assessed as reduction in infarct volume in hemesphere; format: functional; design: scale not given: the % may be the effect or the level left
# [21] = biological target: Glutamate receptor ionotropic, kainate 1 (Homo sapiens) (UniProt P39086); assay: Binding affinity to GluR5
# Rattus norvegicus [22] = assay: Neuroprotective effect against middle cerebral artery occlusion-induced focal cerebral ischemia in iv dosed spontaneously hypertensive rat; format: functional
# Rattus norvegicus [23] = species on record: Rattus norvegicus; assay: Selectivity ratio IC50 for rat AMPA receptor to IC50 rat kainate receptor
# T1 sequence (Q13002 whole entry): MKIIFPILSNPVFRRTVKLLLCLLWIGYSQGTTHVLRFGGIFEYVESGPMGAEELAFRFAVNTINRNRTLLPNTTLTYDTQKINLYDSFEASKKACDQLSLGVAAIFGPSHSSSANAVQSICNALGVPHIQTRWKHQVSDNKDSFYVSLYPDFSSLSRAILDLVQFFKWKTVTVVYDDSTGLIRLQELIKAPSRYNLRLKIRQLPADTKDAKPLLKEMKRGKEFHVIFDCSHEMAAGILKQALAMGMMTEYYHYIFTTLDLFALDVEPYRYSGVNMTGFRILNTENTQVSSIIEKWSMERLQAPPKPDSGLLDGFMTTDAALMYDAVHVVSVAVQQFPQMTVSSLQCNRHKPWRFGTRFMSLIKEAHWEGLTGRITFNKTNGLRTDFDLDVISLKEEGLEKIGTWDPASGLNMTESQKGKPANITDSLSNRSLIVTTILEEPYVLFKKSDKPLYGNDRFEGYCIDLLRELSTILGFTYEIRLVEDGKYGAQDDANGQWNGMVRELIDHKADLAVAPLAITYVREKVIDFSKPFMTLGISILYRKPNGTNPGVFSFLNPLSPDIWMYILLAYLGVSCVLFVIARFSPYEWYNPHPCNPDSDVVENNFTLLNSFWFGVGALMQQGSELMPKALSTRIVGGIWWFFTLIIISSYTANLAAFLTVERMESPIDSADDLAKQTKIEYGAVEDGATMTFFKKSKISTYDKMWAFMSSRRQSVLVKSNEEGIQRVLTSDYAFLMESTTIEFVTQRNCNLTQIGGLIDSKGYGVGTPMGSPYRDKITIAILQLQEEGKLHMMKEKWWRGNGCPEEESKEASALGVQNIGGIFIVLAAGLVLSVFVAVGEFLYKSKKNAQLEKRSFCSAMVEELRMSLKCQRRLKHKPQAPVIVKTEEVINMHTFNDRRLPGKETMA
# Glutamate receptor ionotropic, kainate 3, sequence (Q13003 whole entry): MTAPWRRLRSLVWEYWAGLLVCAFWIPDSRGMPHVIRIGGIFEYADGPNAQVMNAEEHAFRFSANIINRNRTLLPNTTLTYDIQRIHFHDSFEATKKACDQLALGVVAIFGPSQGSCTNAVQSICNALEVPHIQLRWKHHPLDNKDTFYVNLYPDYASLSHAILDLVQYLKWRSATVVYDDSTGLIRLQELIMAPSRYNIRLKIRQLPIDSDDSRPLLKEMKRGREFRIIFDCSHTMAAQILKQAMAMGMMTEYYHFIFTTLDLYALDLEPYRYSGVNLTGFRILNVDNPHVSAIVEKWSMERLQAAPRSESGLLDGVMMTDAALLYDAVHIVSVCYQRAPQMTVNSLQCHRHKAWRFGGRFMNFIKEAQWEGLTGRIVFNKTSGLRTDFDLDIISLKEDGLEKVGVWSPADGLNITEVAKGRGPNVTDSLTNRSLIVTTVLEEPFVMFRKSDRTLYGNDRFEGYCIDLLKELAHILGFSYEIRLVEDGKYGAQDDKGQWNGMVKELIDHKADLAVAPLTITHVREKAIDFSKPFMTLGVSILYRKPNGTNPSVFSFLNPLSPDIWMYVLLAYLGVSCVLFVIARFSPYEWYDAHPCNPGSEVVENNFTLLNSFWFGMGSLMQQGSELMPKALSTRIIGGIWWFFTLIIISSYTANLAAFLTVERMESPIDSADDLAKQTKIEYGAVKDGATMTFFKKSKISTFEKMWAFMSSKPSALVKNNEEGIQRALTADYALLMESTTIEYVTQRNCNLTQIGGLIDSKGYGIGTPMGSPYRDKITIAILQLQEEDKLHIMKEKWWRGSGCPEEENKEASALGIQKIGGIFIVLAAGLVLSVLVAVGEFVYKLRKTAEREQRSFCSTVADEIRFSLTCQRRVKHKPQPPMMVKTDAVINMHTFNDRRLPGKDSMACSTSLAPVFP
# Glutamate receptor ionotropic, kainate 1 (Homo sapiens), sequence (P39086 whole entry): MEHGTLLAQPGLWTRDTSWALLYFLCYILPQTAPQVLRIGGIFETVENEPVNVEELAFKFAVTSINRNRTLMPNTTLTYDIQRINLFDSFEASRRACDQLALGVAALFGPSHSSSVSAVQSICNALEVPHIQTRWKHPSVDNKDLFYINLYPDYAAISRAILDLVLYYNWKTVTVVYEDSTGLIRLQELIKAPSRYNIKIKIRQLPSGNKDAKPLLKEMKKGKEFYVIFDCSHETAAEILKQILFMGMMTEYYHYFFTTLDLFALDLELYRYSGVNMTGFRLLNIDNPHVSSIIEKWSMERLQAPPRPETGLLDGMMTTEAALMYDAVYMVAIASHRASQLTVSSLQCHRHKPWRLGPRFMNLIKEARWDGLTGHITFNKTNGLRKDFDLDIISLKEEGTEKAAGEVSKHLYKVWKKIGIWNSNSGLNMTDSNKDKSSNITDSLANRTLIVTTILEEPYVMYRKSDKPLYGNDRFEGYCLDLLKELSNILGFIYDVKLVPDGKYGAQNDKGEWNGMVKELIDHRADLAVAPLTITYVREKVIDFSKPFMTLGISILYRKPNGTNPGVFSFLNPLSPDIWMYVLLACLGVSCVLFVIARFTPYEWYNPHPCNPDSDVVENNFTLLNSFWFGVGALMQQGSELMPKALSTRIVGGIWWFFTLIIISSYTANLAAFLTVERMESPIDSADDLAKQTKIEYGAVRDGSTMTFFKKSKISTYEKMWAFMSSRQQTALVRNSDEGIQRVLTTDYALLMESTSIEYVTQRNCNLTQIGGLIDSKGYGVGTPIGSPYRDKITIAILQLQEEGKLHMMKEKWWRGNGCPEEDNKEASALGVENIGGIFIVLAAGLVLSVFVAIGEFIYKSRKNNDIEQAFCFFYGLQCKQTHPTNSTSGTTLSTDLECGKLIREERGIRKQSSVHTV
compound,measurement,setting,value
O=C1C[C@@H]2OCC=C3CN4CC[C@]56c7ccccc7N1[C@H]5[C@H]2[C@H]3C[C@H]46 [STRYCHNINE],ED50,Mus musculus [1],17.4 mg/kg
CN1CCc2cc3c(cc2[C@H]1[C@@H]1OC(=O)c2c1ccc1c2OCO1)OCO3 [BICUCULLINE],ED50,Mus musculus [1],14.6 mg/kg
CCC1(C)CC(=O)NC(=O)C1 [BEMEGRIDE],ED50,Mus musculus [1],23.9 mg/kg
O=c1[nH]c2cc(-n3ccnc3)c([N+](=O)[O-])cc2[nH]c1=O [YM-90K],Ki,[2],0.084 µM
same,Ki,Glutamate NMDA receptor [3],> 100 µM
same,Ki,[4],2.2 µM
N#Cc1ccccc1-c1cc(-c2ccccn2)cn(-c2ccccc2)c1=O [PERAMPANEL],ED50,Mus musculus [5],0.94 mg/kg
same,ED50,Mus musculus [1],1.6 mg/kg
same,Activity,Homo sapiens [6],40%
same,IC50,[7],0.093 µM
same,ED50,Mus musculus [8],0.47 mg/kg
O=c1[nH]c2cc([N+](=O)[O-])c([N+](=O)[O-])cc2[nH]c1=O [DNQX],IC50,[2],0.5 µM
same,IC50,Glutamate NMDA receptor [9],9.5 µM
same,IC50,Glutamate NMDA receptor [3],40 µM
same,IC50,[4],2 µM
Nc1ccncc1 [DALFAMPRIDINE],ED50,Mus musculus [1],8.4 mg/kg
CS(=O)(=O)Nn1c(=O)[nH]c2cc(Cl)ccc2c1=O,ED50,Mus musculus [10],40 mg/kg
O=C(O)[C@@H]1C[C@H]2C[C@@H](CCc3nn[nH]n3)CC[C@H]2CN1 [TEZAMPANEL ANHYDROUS],Activity,Homo sapiens [11],20%
same,Activity,Felis catus [12],19%
same,ED50,Mus musculus [10],2.9 mg/kg
same,inhibition,[13],< 20%
same,IC50,[2],1.3 µM
same,Ki,[2],0.68 µM
same,Activity,Homo sapiens [14],<= 58%
same,Activity,Felis catus [15],18%
same,IC50,[4],28.1 µM
same,Ki,[16],> 100 µM
same,Activity,Meriones unguiculatus [17],31%
same,Activity,Homo sapiens [18],15%
same,Ki,[19],> 100 µM
same,Activity,Meriones unguiculatus [20],25%
same,Kb,[21],0.2 µM
CN1CCC[C@H]1c1cccnc1 [NICOTINE],ED50,Mus musculus [1],22.7 mg/kg
O=P(O)(O)CNCc1cc(Br)cc2nc(O)c(O)nc12,IC50,[2],2.4 µM
NS(=O)(=O)c1cccc2c1c([N+](=O)[O-])cc1nc(O)c(O)nc12 [NBQX],IC50,[2],0.15 µM
same,Activity,Rattus norvegicus [22],30%
same,IC50,Glutamate NMDA receptor [9],> 100 µM
same,IC50,Glutamate NMDA receptor [3],> 90 µM
same,IC50,[4],4.8 µM
same,ED50,Mus musculus [8],27.8 mg/kg
same,Ratio IC50,Rattus norvegicus [23],> 30
O=[N+]([O-])c1ccc2nc(O)c(O)nc2c1,Ki,[2],2 µM
